Data published in ChEMBL document CHEMBL1177712, “Synthesis and characterization of in vitro and in vivo profiles of hydroxybupropion analogues: aids to smoking cessation” (J Med Chem, 2010).
The source made the active and inactive calls.

How the values were obtained:
[1] = test system: Mus musculus; assay: Smoke cessation activity in sc dosed ICR mouse assessed as inhibition of nicotine-induced antinociception administered 15 mins before nicotine challenge measured after 5 mins of nicotine infusion by hotplate assay; type: functional, organism-based
Method in brief: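 Male ICR mice (20–25 g) were pretreated with saline or test drug 15 min before nicotine at 2.5 mg/kg sc. They were tested 5 min later on a 55 °C hot plate (40 s cutoff), and the result was expressed as %MPE. AD₅₀ came from at least four doses, with at least 8 mice per dose.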

[2] = test system: Mus musculus; assay: Smoke cessation activity in sc dosed ICR mouse assessed as inhibition of nicotine-induced antinociception administered 15 mins before nicotine challenge measured after 5 mins of nicotine infusion by tail-flick assay; type: functional, organism-based
Method in brief: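 Radiant-heat tail-flick latency was read 5 min later (10 s cutoff; baseline 2–4 s) and expressed as %MPE. AD₅₀ came from at least four doses, with at least 8 mice per dose.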

[3] = test system: Mus musculus; assay: Smoke cessation activity in sc dosed ICR mouse assessed as inhibition of nicotine-induced increase in locomotor activity administered 15 mins before nicotine challenge measured after 5 mins of nicotine infusion; type: functional, organism-based
[4] = test system: Mus musculus; assay: Smoke cessation activity in sc dosed ICR mouse assessed as inhibition of nicotine-induced hypothermia administered 15 mins before nicotine challenge measured after 30 mins of nicotine infusion; type: functional, organism-based
Method in brief: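 Male ICR mice (20–25 g) were pretreated with test drug or saline 15 min before nicotine at 2.5 mg/kg sc. Rectal temperature was taken before and 30 min after nicotine, and the change was calculated. Room temperature was 21–24 °C. AD₅₀ came from at least four doses, with at least 8 mice per dose.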

[5] = test system: Mus musculus; assay: Toxicity in sc dosed ICR mouse assessed occurrence of sedation; type: organism-based; conditions: in vivo
[6] = test system: Mus musculus; assay: Toxicity in sc dosed ICR mouse assessed occurrence of convulsion; type: organism-based; conditions: in vivo
[7] = target: Neuronal acetylcholine receptor; alpha4/beta2 (Homo sapiens, UniProt P17787+P43681); assay: Agonist activity at alpha4beta2 nicotinic receptor in human SH-EP1 cells assessed as induction of radiolabeled Rb+ influx at 0.005 to 100 uM by liquid scintillation counting; type: functional, cell-based
Method in brief: (§1)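 Cells were labelled with ⁸⁶Rb⁺ for at least 4 h, then exposed for 5 min in efflux buffer (pH 7.4) to test ligand alone at ~5 nM to 100 μM. The lines were TE671/RD (muscle α1β1γδ), SH-SY5Y (α3β4*) and transfected SH-EP1-hα4β2 or -hα4β4. Efflux was Cerenkov-counted. Non-specific efflux was subtracted, and results were normalized to specific efflux from carbamylcholine (1 mM; 3 mM for SH-SY5Y).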

[8] = target: T1, Neuronal acetylcholine receptor; alpha4/beta4 (Homo sapiens, UniProt P30926+P43681); assay: Agonist activity at alpha4beta4 nicotinic receptor in human SH-EP1 cells assessed as induction of radiolabeled Rb+ influx at 0.005 to 100 uM by liquid scintillation counting; type: functional, cell-based; method in brief: as §1
[9] = test system: SH-EP1; assay: Selectivity ratio of IC50 for alpha4beta2 nicotinic receptor in human SH-EP1 cells to IC50 for IC50 for human NET; type: cell-based
[10] = target: T1, Neuronal acetylcholine receptor; alpha4/beta4; assay: Antagonist activity at alpha4beta4 nicotinic receptor in human SH-EP1 cells assessed as inhibition varbamylcholine-induced radiolabeled Rb+ influx at by liquid scintillation counting; type: functional, cell-based
Method in brief: (§2)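 ⁸⁶Rb⁺-loaded human cells were given a 5-min efflux with carbamylcholine at EC₈₀–EC₉₀ plus graded test ligand. Non-specific efflux, taken with 100 μM mecamylamine or buffer, was subtracted. IC₅₀ came from a Hill fit of three independent experiments, with SEM given as a multiplication factor.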

[11] = target: Acetylcholine receptor; alpha1/beta1/delta/gamma (Homo sapiens, UniProt P02708+P07510+P11230+Q07001); assay: Antagonist activity at alpha-1-beta-1-gamma-delta nicotinic receptor in human TE671 cells assessed as inhibition varbamylcholine-induced radiolabeled Rb+ influx at by liquid scintillation counting; type: functional, cell-based, TE-671; method in brief: as §2
Chain of Acetylcholine receptor; alpha1/beta1/delta/gamma (P02708 whole entry): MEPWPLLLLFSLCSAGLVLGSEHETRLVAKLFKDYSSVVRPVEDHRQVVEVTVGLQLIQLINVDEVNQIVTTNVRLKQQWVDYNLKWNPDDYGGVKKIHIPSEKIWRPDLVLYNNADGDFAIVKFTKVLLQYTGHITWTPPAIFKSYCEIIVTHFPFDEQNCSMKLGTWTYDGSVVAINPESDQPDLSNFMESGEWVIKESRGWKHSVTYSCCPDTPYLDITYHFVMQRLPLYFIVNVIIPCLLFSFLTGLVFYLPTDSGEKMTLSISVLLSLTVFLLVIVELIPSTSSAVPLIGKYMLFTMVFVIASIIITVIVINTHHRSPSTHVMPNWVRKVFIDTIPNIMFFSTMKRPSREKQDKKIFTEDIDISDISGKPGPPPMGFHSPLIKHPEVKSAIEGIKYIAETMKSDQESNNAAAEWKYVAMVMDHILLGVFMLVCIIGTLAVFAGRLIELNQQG
Chain of Acetylcholine receptor; alpha1/beta1/delta/gamma (P07510 whole entry): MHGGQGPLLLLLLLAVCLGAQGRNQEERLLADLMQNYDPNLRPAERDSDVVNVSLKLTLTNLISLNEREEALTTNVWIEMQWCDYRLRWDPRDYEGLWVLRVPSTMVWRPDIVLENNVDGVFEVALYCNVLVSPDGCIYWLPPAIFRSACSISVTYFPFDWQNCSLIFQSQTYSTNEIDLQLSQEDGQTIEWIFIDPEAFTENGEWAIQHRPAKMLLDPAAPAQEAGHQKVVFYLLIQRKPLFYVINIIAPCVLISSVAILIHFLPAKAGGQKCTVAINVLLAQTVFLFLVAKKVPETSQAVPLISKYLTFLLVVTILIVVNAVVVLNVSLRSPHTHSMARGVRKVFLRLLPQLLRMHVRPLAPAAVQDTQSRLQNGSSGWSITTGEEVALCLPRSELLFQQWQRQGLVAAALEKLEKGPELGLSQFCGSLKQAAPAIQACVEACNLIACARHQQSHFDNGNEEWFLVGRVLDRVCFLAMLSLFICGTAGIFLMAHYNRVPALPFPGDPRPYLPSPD
Chain of Acetylcholine receptor; alpha1/beta1/delta/gamma (P11230 whole entry): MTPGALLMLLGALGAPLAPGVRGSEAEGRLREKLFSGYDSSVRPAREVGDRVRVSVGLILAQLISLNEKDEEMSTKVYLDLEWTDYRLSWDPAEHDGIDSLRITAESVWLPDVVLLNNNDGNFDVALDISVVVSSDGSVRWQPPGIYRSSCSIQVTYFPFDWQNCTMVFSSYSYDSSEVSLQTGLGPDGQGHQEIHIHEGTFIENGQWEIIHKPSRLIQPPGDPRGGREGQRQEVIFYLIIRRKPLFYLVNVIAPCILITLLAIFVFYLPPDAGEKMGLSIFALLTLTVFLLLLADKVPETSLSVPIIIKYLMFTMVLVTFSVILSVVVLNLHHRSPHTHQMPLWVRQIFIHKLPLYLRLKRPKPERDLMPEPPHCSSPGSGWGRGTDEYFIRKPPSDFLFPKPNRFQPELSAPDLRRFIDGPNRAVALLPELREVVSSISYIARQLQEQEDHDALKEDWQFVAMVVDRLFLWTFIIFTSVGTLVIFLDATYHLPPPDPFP
Chain of Acetylcholine receptor; alpha1/beta1/delta/gamma (Q07001 whole entry): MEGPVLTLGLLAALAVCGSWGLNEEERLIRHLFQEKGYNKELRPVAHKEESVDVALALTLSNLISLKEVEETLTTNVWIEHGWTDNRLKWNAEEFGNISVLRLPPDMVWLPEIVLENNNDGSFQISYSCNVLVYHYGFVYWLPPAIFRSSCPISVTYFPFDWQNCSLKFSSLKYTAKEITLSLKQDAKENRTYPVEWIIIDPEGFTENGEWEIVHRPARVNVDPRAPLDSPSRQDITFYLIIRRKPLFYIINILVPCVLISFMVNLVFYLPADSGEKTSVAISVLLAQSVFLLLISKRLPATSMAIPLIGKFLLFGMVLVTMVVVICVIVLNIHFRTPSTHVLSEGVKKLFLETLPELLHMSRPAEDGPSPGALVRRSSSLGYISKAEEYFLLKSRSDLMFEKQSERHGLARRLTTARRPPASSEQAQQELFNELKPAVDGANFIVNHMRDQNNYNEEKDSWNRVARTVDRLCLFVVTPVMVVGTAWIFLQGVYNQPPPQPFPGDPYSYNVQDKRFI

T1 sequence (P30926 whole entry): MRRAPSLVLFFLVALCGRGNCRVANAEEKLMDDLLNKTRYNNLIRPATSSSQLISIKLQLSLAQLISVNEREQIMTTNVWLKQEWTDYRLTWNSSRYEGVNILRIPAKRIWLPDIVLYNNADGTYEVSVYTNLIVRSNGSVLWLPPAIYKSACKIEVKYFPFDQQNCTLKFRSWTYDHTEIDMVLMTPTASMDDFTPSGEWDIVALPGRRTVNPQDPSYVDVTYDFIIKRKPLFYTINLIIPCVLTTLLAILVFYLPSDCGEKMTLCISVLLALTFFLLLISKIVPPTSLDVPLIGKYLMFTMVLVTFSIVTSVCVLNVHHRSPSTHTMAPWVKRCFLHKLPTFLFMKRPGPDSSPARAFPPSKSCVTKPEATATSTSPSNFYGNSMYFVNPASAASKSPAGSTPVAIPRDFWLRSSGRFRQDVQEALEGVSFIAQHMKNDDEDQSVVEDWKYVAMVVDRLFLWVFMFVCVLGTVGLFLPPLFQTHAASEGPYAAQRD
T1 sequence (P43681 whole entry): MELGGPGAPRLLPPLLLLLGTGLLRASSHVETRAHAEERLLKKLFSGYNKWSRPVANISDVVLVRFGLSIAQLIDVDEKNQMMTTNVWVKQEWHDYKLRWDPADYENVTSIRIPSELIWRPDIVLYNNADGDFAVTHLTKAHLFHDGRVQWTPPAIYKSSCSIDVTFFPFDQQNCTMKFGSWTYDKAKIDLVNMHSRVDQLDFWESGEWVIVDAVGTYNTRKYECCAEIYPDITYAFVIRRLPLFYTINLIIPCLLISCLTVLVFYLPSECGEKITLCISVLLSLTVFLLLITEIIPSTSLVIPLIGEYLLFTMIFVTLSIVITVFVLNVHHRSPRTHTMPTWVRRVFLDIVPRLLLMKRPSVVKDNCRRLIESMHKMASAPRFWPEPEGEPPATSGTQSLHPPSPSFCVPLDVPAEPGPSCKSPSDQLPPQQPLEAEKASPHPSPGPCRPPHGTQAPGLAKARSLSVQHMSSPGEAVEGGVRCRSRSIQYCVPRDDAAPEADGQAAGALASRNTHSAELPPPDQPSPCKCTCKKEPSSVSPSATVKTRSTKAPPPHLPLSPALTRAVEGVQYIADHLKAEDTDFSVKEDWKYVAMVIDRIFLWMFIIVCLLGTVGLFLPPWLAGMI

C[C@H]1NC(C)(C)CO[C@]1(O)c1cccc(Cl)c1 gave an IC50 [1] of 10.3 mg/kg, an IC50 [2] of 2.5 mg/kg and an IC50 [3] of over 15 mg/kg. For the same compound, the IC50 [4] was over 15 mg/kg, the Activity [5] was “Non-toxic” and the Activity [6] was “Non-toxic”.
Compound C[C@@H]1NC(C)(C)CO[C@@]1(O)c1cccc(Cl)c1 [RADAFAXINE] has an IC50 [1] of 1 mg/kg, an IC50 [2] of 0.2 mg/kg and an IC50 [3] of 0.9 mg/kg. For the same compound, the Activity [5] was “Non-toxic” and the Activity [6] was “Non-toxic”.
CC[C@@H]1NC(C)(C)CO[C@@]1(O)c1cccc(Cl)c1 was tested, and the Activity [7] was “inactive”, the Activity [8] was “inactive” and the Ratio IC50 [9] was 67. The IC50 [1] was 3.7 mg/kg, the IC50 [2] was 0.004 mg/kg and the IC50 [3] was 10.3 mg/kg. For the same compound, the IC50 [4] was 7 mg/kg, the Activity [5] was “Non-toxic” and the Activity [6] was “Non-toxic”.
For Cc1ccc([C@]2(O)OCC(C)(C)N[C@H]2C)cc1, the Activity [7] was “inactive”, the Activity [8] was “inactive” and the IC50 [1] was over 15 mg/kg. The IC50 [2] was 0.004 mg/kg, the IC50 [3] was over 15 mg/kg and the IC50 [4] was over 15 mg/kg. For the same compound, the Activity [5] was “Non-toxic” and the Activity [6] was “Non-toxic”.
With CC1NC(C)(C)COC1(O)c1cccnc1 (racemic) the Activity [7] was “inactive”, the Activity [8] was “inactive” and the IC50 [10] was over 100 µM. For the same compound, the IC50 [11] was over 100 µM, the Activity [5] was “Non-toxic” and the Activity [6] was “Non-toxic”.
C[C@@H]1NC(C)(C)CO[C@@]1(O)c1ccc(-c2ccccc2)cc1 gave an IC50 [1] of over 15 mg/kg, an IC50 [2] of 0.021 mg/kg and an IC50 [3] of over 15 mg/kg. For the same compound, the IC50 [4] was over 15 mg/kg, the Activity [5] was “Non-toxic” and the Activity [6] was “Non-toxic”.
For Cc1cccc([C@]2(O)OCC(C)(C)N[C@H]2C)c1, the Activity [7] was “inactive”, the Activity [8] was “inactive” and the Ratio IC50 [9] was 5.3. The IC50 [1] was 7.6 mg/kg, the IC50 [2] was 0.054 mg/kg and the IC50 [3] was over 15 mg/kg. For the same compound, the IC50 [4] was 2.3 mg/kg, the Activity [5] was “Non-toxic” and the Activity [6] was “Non-toxic”.
With C[C@@H]1NC(C)(C)CO[C@@]1(O)c1cccc(Br)c1 the Activity [7] was “inactive”, the Activity [8] was “inactive” and the IC50 [1] was 4.3 mg/kg. The IC50 [2] was 0.16 mg/kg, the IC50 [3] was 2.6 mg/kg and the IC50 [4] was 1.7 mg/kg. The Activity [5] was “Non-toxic” and the Activity [6] was “Non-toxic”.
For C[C@@H]1N(C)C(C)(C)CO[C@@]1(O)c1cccc(Cl)c1, the Activity [7] was “inactive”, the Activity [8] was “inactive” and the IC50 [1] was over 15 mg/kg. It also gave an IC50 [2] of 0.016 mg/kg, an IC50 [3] of over 15 mg/kg and an IC50 [4] of over 15 mg/kg. For the same compound, the Activity [5] was “Non-toxic” and the Activity [6] was “Non-toxic”.
With C[C@@H]1NC(C)(C)CO[C@@]1(O)c1cccc(F)c1 the Activity [7] was “inactive”, the Activity [8] was “inactive” and the IC50 [10] was over 100 µM. For the same compound, the IC50 [11] was over 100 µM, the Ratio IC50 [9] was 1.7 and the IC50 [1] was 8.6 mg/kg. For the same compound, the IC50 [2] was 0.012 mg/kg, the IC50 [3] was over 15 mg/kg and the IC50 [4] was 4.4 mg/kg. For the same compound, the Activity [5] was “Non-toxic” and the Activity [6] was “Non-toxic”.
For C[C@@H]1NC(C)(C)CO[C@@]1(O)c1ccc(F)c(F)c1, the Activity [7] was “inactive”, the Activity [8] was “inactive” and the IC50 [10] was over 100 µM. For the same compound, the IC50 [1] was over 15 mg/kg, the IC50 [2] was 0.006 mg/kg and the IC50 [3] was over 15 mg/kg. The IC50 [4] was over 15 mg/kg, the Activity [5] was “Non-toxic” and the Activity [6] was “Non-toxic”.
